Measured values published in PMC5724766 (Bioorganic & medicinal chemistry, 2016).

How the values were obtained:
[1] = test system: proteasome; details: cited from earlier work; for IC50: read-out: IC50, proteasome inhibition
[2] = molecular target: purified human 20S proteasome, tryptic (β2)-like activity (Homo sapiens, UniProt Q99436); assay: 20S proteasome trypsin-like; format: biochemical
In short: (§1)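 Purified human 20S proteasome (1 nM) in 50 mM Tris-HCl pH 7.5 with 0.03% SDS and 50 μM fluorogenic substrate at 37 °C: Z-LLE-AMC for caspase-like activity, Z-ARR-AMC for trypsin-like activity. Released aminomethylcoumarin read at ex 380/em 460 nm every minute for 30 min. Maximum fluorescence increase per minute gives the specific activity of each sample.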

[3] = molecular target: purified human 20S proteasome, caspase (β1)-like activity (Homo sapiens, UniProt P28072); assay: 20S proteasome caspase-like; format: biochemical
In short: as §1

Nc1ccc(O)c2ncccc12 [5-AHQ, 5-amino-8-hydroxyquinoline]
IC50 [1]: 0.6 to 5 µM

Cc1cc(C)c2cc(C3=CCCCC3)c(C)nc2c1 [Compound 7, 3-Cyclohexenyl-2,5,7-trimethylquinoline]
IC50 [2]: > 25 µM

Cc1nc2ccc(N3CCCCC3)cc2cc1C1=CCCCC1 [Compound 25, 3-Cyclohexenyl-2-methyl-6-piperidinylquinoline]
inhibition of tryptic-like activity (in words) ([2]; purified human 20S proteasome, Suppl. Fig. S6): not the tryptic-like activity | IC50 [3]: 10.9 µM

O=C1C(Cl)=C(Nc2ccc(S(=O)(=O)Nc3ccccn3)cc2)C(=O)c2ccccc21 [PI-083]
IC50 [1]: ~1 µM

CCN(CC)CCCC(C)Nc1ccnc2cc(Cl)ccc12 (stereo not drawn) [chloroquine]
proteasome inhibitory activity (in words) [1]: millimolar activity
